In ChEMBL document CHEMBL3046042, “3-(4-Methylfuran-3-yl)propan-1-ol: a white-spotted Stinkbug ( Eysarcoris ventralis ) repellent produced by an endophyte isolated from green foxtail” (2010) one finds Repellency data, which are given here for 6 compounds.

Type in all cases: functional
Assay [1] concerns Eysarcoris. The assay can be described thus: Repellent activity against Eysarcoris ventralis assessed as reduction in number of bugs at 0.1 umol measured after 30 min. The gist of the method:
(§1)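 Two-choice bottle assay. Sample dissolved in acetone, 50 μL applied to filter paper strip (5 × 40 mm); control strip got acetone only. Strips dried, each placed in a glass bottle joined to the apparatus. Twenty E. ventralis adults released, held at 10 °C under light; bugs per bottle counted after 30 min. Repellency calculated by formula; four repeats, average ± standard error.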

Assay [2] deals with Eysarcoris. The assay can be described thus: Repellent activity against Eysarcoris ventralis assessed as reduction in number of bugs at 0.01 umol measured after 30 min. A digest of the protocol: as §1
Assay [3] has as its system Eysarcoris. Kind of assay: Repellent activity against Eysarcoris ventralis assessed as reduction in number of bugs at 0.003 umol measured after 30 min. A digest of the protocol:
as §1

Assay [4] deals with Eysarcoris. The assay can be described thus: Repellent activity against Eysarcoris ventralis assessed as reduction in number of bugs at 1 umol measured after 30 min. A digest of the protocol: as §1

For `CC(=O)OCCCc1cocc1C`, the values for the Repellency in assay [1], in assay [2] and in assay [3] were 90.2%, 7.3% and 10.7%, respectively.

Regarding `c1ccc2ccccc2c1` [NAPHTHALENE], the Repellency in assay [1] is 44.6%; in assay [4] it was 80.4%; in assay [2], 40.7%.

On to `CCCC(=O)OCCCc1cocc1C`, for which the Repellency was 51.8% in assay [1], 96.4% in assay [4], -19.4% in assay [2] and 19.5% in assay [3].

Turning to `Cc1cocc1CCCO`, the Repellency in assay [1] is given as 5.7%; in assay [4], 89.3%.

On to `CCC(=O)OCCCc1cocc1C`, for which the Repellency in assay [1] turned out to be 58%; in assay [4], 89.3%; in assay [2], 20.5%.

For the compound `Cc1cocc1CCCOC(=O)c1ccccc1`, the values for the Repellency in assay [1] and in assay [4] were 5.3% and 40.7%, respectively.
